From the RNAGym collection of RNA variant scans (doi:10.1002/anie.201605470)

B1: Osa-1-4 twister ribozyme (parent)
chain: CCGCCUAACACUGCCAAUGCCGGUCCCAAGCCCGGAUAAAAGUGGAGGGGGCGG

Variants of: B1
Test: self-cleavage, relative activity (ratio to wild type); higher = more cleavage; co-transcriptional
Outline: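 A DNA template encoding a 54-nucleotide twister ribozyme from Oryza sativa was made so that each of the 48 positions downstream of the cleavage site carried 97 % wild-type base and 1 % of each other base. Transcription in vitro ran for 2 h at 37 °C, during which the ribozyme could cleave itself. Reverse transcription used a template-switching oligonucleotide, and the products were PCR-amplified and deep-sequenced. Each read was scored as cleaved or uncleaved by whether upstream sequence was present, and relative activity is the fraction cleaved normalised to wild type.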

| Variant | self-cleavage |
| --- | --- |
| CCGCCUAACACUGCCAAUGCCGGUCCCAAGCCCGGAUAAAAGUUGAGGGGCCGG [G44U G51C] | 0.07 |
| CCGCCUAACACUGCCAAUGCCGGUCCCAAGCCCGGAUAAAAGUUGAGGGGACGG [G44U G51A] | 0.69 |
| CCGCCUAACACUGCCAAUGCCGGUCCCAAGCCCGGAUAAAAGUUGAGGGGUCGG [G44U G51U] | 0.19 |
| CCGCCUAACACUGCCAAUGCCGGUCCCAAGCCCGGAUAAAAGUGAAGGGGGCGU [G45A G54U] | 0.34 |
| CCGCCUAACACUGCCAAUGCCGGUCCCAAGCCCGGAUAAAAGUGAAGGGGGCGA [G45A G54A] | 0.15 |
| CCGCCUAACACUGCCAAUGCCGGUCCCAAGCCCGGAUAAAAGUGAAGGGGGCGC [G45A G54C] | 0.1 |
| CCGCCUAACACUGCCAAUGCCGGUCCCAAGCCCGGAUAAAAGUGAAGGGGUCGG [G45A G51U] | 0.07 |
| CCGCCUAACACUGCCAAUGCCGGUCCCAAGCCCGGAUAAAAGUGAAGGGGACGG [G45A G51A] | 0.12 |
| CCGCCUAACACUGCCAAUGCCGGUCCCAAGCCCGGAUAAAAGUGAAGGGGCCGG [G45A G51C] | 0.06 |
| CCGCCUAACACUGCCAAUGCCGGUCCCAAGCCCGGAUAAAAGUUGAGGGGGCUG [G44U G53U] | 0.3 |
| CCGCCUAACACUGCCAAUGCCGGUCCCAAGCCCGGAUAAAAGUUGAGGGGGCCG [G44U G53C] | 0.08 |
| CCGCCUAACACUGCCAAUGCCGGUCCCAAGCCCGGAUAAAAGUUGAGGGGGCAG [G44U G53A] | 0.75 |
| CCGCCUAACACUGCCAAUGCCGGUCCCAAGCCCGGAUAAAAGUUGAGGGGGCGU [G44U G54U] | 0.9 |
| CCGCCUAACACUGCCAAUGCCGGUCCCAAGCCCGGAUAAAAGUUGAGGGGGCGA [G44U G54A] | 0.88 |
| CCGCCUAACACUGCCAAUGCCGGUCCCAAGCCCGGAUAAAAGUUGAGGGGGCGC [G44U G54C] | 0.92 |
| CCGCCUAACACUGCCAAUGCCGGUCCCAAGCCCGGAUAAAAGUUGAAGGGGCGG [G44U G47A] | 0.14 |
| CCGCCUAACACUGCCAAUGCCGGUCCCAAGCCCGGAUAAAAGUUGACGGGGCGG [G44U G47C] | 0.07 |
| CCGCCUAACACUGCCAAUGCCGGUCCCAAGCCCGGAUAAAAGUUGAUGGGGCGG [G44U G47U] | 0.1 |
| CCGCCUAACACUGCCAAGGCCGGUCCCAAGCCCGGAUAAAAGUCGAGGGGGCGG [G44C U18G] | 0.64 |
| CCGCCUAACACUGCCAACGCCGGUCCCAAGCCCGGAUAAAAGUCGAGGGGGCGG [G44C U18C] | 0.83 |
| CCGCCUAACACUGCCAAAGCCGGUCCCAAGCCCGGAUAAAAGUCGAGGGGGCGG [G44C U18A] | 0.88 |
| CCGCCUAACACUGCCAAUGCCGGUCCCAAGCCCGGAUAAAAGUGAACGGGGCGG [G45A G47C] | 0.05 |
| CCGCCUAACACUGCCAAUGCCGGUCCCAAGCCCGGAUAAAAGUGAAUGGGGCGG [G45A G47U] | 0.06 |
| CCGCCUAACACUGCCAAUGCCGGUCCCAAGCCCGGAUAAAAGUGAAAGGGGCGG [G45A G47A] | 0.06 |

| Variant | self-cleavage |
| --- | --- |
| CCGCCUAACACUGCCAAUGCCGGUCCCAAGCCCGGAUAAAAGUUGAGCGGGCGG [G44U G48C] | 0.07 |
| CCGCCUAACACUGCCAAUGCCGGUCCCAAGCCCGGAUAAAAGUUGAGUGGGCGG [G44U G48U] | 0.07 |
| CCGCCUAACACUGCCAAUGCCGGUCCCAAGCCCGGAUAAAAGUUGAGAGGGCGG [G44U G48A] | 0.06 |
| CCGCCUAACACUGCCAAUGCCGGUCCCAAGCCCGGAUAAAAGGGAAGGGGGCGG [G45A U43G] | 0.06 |
| CCGCCUAACACUGCCAAUGCCGGUCCCAAGCCCGGAUAAAAGCGAAGGGGGCGG [G45A U43C] | 0.09 |
| CCGCCUAACACUGCCAAUGCCGGUCCCAAGCCCGGAUAAAAGAGAAGGGGGCGG [G45A U43A] | 0.09 |
| CCGCCUAACACUGCCAAUGCCGGUCCCAAGCCCGGAUAAAAGUCGAGGGGGCUG [G44C G53U] | 0.38 |
| CCGCCUAACACUGCCAAUGCCGGUCCCAAGCCCGGACAAAAGUCGAGGGGGCGG [G44C U37C] | 1 |
| CCGCCUAACACUGCCAAUGCCGGUCCCAAGCCCGGAGAAAAGUCGAGGGGGCGG [G44C U37G] | 1.02 |
| CCGCCUAACACUGCCAAUGCCGGUCCCAAGCCCGGAAAAAAGUCGAGGGGGCGG [G44C U37A] | 0.71 |
| CCGCCUAACACUGCCAAUGCCGGGCCCAAGCCCGGAUAAAAGUUGAGGGGGCGG [G44U U24G] | 0.04 |
| CCGCCUAACACUGCCAAUGCCGGACCCAAGCCCGGAUAAAAGUUGAGGGGGCGG [G44U U24A] | 0.09 |
| CCGCCUAACACUGCCAAUGCCGGCCCCAAGCCCGGAUAAAAGUUGAGGGGGCGG [G44U U24C] | 0.15 |
| CCGCCUAACACUGCCAAUGCCGGUCCCAAGCCCGGAUAAAAGAUGAGGGGGCGG [G44U U43A] | 0.66 |
| CCGCCUAACACUGCCAAUGCCGGUCCCAAGCCCGGAUAAAAGCUGAGGGGGCGG [G44U U43C] | 0.37 |
| CCGCCUAACACUGCCAAUGCCGGUCCCAAGCCCGGAUAAAAGGUGAGGGGGCGG [G44U U43G] | 0.11 |
| CCGCCUAACACUGCCAAUGCCGGUCCCAAGCCCGGAUAAAAGGCGAGGGGGCGG [G44C U43G] | 0.07 |
| CCGCCUAACACUGCCAAUGCCGGUCCCAAGCCCGGAUAAAAGCCGAGGGGGCGG [G44C U43C] | 0.73 |
| CCGCCUAACACUGCCAAUGCCGGUCCCAAGCCCGGAUAAAAGACGAGGGGGCGG [G44C U43A] | 0.74 |
| CCGCCUAACACUGCCAAUGCCGGUCCCAAGCCCGGAUAAAAGUGAAGGGGGCCG [G45A G53C] | 0.05 |
| CCGCCUAACACUGCCAAUGCCGGUCCCAAGCCCGGAUAAAAGUGAAGGGGGCUG [G45A G53U] | 0.07 |
| CCGCCUAACACUGCCAAUGCCGGUCCCAAGCCCGGAUAAAAGUGAAGGGGGCAG [G45A G53A] | 0.09 |
| CCGCCUAACACUGCCAAUGCCGGUCCCAAGCCCGGAAAAAAGUUGAGGGGGCGG [G44U U37A] | 0.66 |
| CCGCCUAACACUGCCAAUGCCGGUCCCAAGCCCGGAGAAAAGUUGAGGGGGCGG [G44U U37G] | 0.95 |
